Source: ChEMBL document CHEMBL4406846, “Development of novel multipotent compounds modulating endocannabinoid and dopaminergic systems” (Eur J Med Chem, 2019)
Values after ≈ are worked out from the molar mass of the structure shown. Active and inactive are the calls of the source. No cut-off for these calls is given here.

Key:
[1] = Solubility of compound in DMSO at pH 3 incubated for […] by HPLC/UV/DAD analysis; type: physicochemical
Summary of the method: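 10 mM DMSO stock diluted to 250 μM (2.5% DMSO) in 50 mM acetic acid (pH 3.0) or 50 mM PBS (pH 7.4). Shaken 24 h at 25 °C, filtered, diluted 1:2 and quantified by HPLC-UV at 254 nm against a 250 μM standard; triplicate average.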

[2] = Chemical stability of compound in DMSO assessed as remaining compound at pH 3 incubated for 24 hrs by HPLC/UV/DAD analysis; type: physicochemical; conditions: read-out: Stability
Summary of the method: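 Samples at 250 μM (2.5% DMSO) in 50 mM acetic acid, pH 3.0, held 24 h at 25 °C. HPLC/UV/DAD peak area at 254 nm after 24 h divided by area at T0 × 100; triplicate average.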

NIH3T3 = experiment: Cytotoxicity against mouse NIH/3T3 cells assessed as cell viability incubated for 24 hrs by neutral red uptake based assay; conditions: NIH3T3, 24 h
Summary of the method: (§1)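 NIH3T3 or U-373-MG cells grown in DMEM with 10% FCS at 37 °C, 5% CO2; compound from DMSO stock diluted in complete medium, 4–100 μM, 24 h. Viability by Neutral Red Uptake (3 h NR loading, acetic acid/ethanol extraction, A540), normalised to % control; IC50 reported. Three experiments in six replicates, Student's t test.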

U373 MG = experiment: Cytotoxicity against human U373MG cells assessed as cell viability incubated for 24 hrs by neutral red uptake based assay; parameters: species or system U-373MG ATCC; summary of the method: as §1
[3] = Metabolic stability in rat liver microsomes assessed as apparent decay constant at 5 uM incubated for 60 mins by UV-Vis spectrophotometry; type: ADME, Microsome; conditions: 1 h
[4] = Metabolic stability in rat liver microsomes assessed as intrinsic clearance at 5 uM incubated for 60 mins by UV-Vis spectrophotometry; type: ADME, Microsome; conditions: read-out: CLH
[5] = Metabolic stability in rat liver microsomes assessed as half life at 5 uM incubated for 60 mins by UV-Vis spectrophotometry; type: ADME, Microsome
[6] = Metabolic stability in human liver microsomes assessed as apparent decay constant at 5 uM incubated for 60 mins by UV-Vis spectrophotometry; type: ADME, Microsome; conditions: 1 h
[7] = Metabolic stability in human liver microsomes assessed as intrinsic clearance at 5 uM incubated for 60 mins by UV-Vis spectrophotometry; type: ADME, Microsome; conditions: read-out: CLH
[8] = Metabolic stability in human liver microsomes assessed as half life at 5 uM incubated for 60 mins by UV-Vis spectrophotometry; type: ADME, Microsome
IMR-32 [9] = experiment: Cytotoxicity against human IMR32 cells at 0.1 to 50 uM incubated for 24 hrs by LDH release assay; type: cell-based; conditions: imr-32, 24 h
Summary of the method: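 IMR 32 cells exposed 24 h to 0.1, 0.5, 1, 5, 10 and 50 μM; LDH release expressed as percent of maximal release from Triton X-100-treated cells (100%). Samples run at least in triplicate, mean ± SD.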

IMR-32 [10] = experiment: Antiinflammatory activity in human IMR32 cells assessed as reduction in LPS-induced NF-kappaB-DNA binding at 0.5 and 1 uM preincubated for 24 hrs followed by LPS stimulation and measured after 30 mins by ELISA; type: functional, cell-based
Summary of the method: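 IMR 32 cells pre-treated 24 h at 0.5 and 1 μM, then challenged with 100 μg/mL LPS for 30 min; NF-κB p65 binding of nuclear extracts to the DNA consensus sequence measured. Mean ± SEM of 3 independent experiments.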

IMR-32 [11] = experiment: Antiinflammatory activity in human IMR32 cells assessed as reduction in LPS-induced NF-kappaB-DNA binding at 0.5 and 1 uM preincubated for 24 hrs followed by LPS stimulation and measured after 30 mins by immunoblot analysis; type: functional, cell-based
[12] = Retention time of compound in human liver microsomes incubated for 30 mins by HPLC analysis; type: ADME, Microsome; conditions: 0.5 h
[13] = molecular target: T1, Fatty-acid amide hydrolase 1 (Mus musculus, UniProt O08914); experiment: Inhibition of FAAH in mouse brain membranes using [14C]-AEA as substrate incubated for 15 mins by scintillation counting method; type: cell membranes
T1 sequence (O08914 whole entry): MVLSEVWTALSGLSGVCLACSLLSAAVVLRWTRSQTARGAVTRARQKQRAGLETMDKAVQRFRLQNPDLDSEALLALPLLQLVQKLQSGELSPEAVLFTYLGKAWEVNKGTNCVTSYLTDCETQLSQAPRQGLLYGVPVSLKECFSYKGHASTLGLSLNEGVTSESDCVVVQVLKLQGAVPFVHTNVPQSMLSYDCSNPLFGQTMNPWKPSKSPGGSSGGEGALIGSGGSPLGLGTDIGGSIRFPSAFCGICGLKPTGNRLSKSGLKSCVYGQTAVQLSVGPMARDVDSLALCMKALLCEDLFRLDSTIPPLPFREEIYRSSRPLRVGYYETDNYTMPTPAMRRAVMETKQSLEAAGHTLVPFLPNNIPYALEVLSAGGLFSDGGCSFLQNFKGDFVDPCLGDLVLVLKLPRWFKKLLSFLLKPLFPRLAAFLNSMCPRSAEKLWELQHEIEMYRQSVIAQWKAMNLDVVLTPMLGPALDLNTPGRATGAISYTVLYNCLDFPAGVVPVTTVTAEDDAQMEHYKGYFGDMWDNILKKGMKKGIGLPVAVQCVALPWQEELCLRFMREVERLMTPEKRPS

[14] = molecular target: T1, Fatty-acid amide hydrolase 1; experiment: Inhibition of FAAH in mouse brain membranes assessed as inhibitory constant using [14C]-AEA as substrate incubated for 15 mins by scintillation counting method; type: cell membranes
Summary of the method: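 Mouse brain incubated with 10 μM [¹⁴C]AEA at 37 °C for 15 min, pH 9.0, compound added to the medium. Stopped with chloroform/methanol 2:1; [¹⁴C]ethanolamine released into the aqueous phase measured. Mean of at least three experiments.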

D(2) dopamine receptor = D(2) dopamine receptor (Homo sapiens, UniProt P14416); experiment: Displacement of [3H]-spiperone from human D2 receptor expressed in CHO cells co-expressing Galpha16 incubated for 120 mins by liquid scintillation counting method; type: cell-based
Summary of the method: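 Membranes from CHO cells expressing hD2 with Gα16; 2 μg protein/well, 0.08 nM [³H]-spiperone final, 23 °C for 120 min. Stopped by rapid filtration on PEI-soaked GF/B filters, bound radioactivity counted; Ki by Cheng-Prusoff; at least three experiments.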

D(3) dopamine receptor = D(3) dopamine receptor (Homo sapiens, UniProt P35462); experiment: Displacement of [3H]-spiperone from human D3 receptor expressed in CHO cells co-expressing Galpha16 incubated for 120 mins by liquid scintillation counting method; type: cell-based
[15] = molecular target: Voltage-gated inwardly rectifying potassium channel KCNH2 (Homo sapiens, UniProt Q12809); experiment: Inhibition of human ERG expressed in HEK293 cells […] by patch clamp assay; type: cell-based
Summary of the method: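 HEK293 cells stably expressing hERG under a tetracycline-inducible promoter (10 μg/mL tetracycline for 24, 48 or 72 h). Automated patch clamp, tail current; 0.1, 1 and 10 μM in 0.1% DMSO after 3 min vehicle, 5 min exposure. Residual current vs vehicle gives % inhibition; IC50 estimated; at least two cells.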

[16] = molecular target: Cannabinoid receptor 1 (Mus musculus) (UniProt P47746); experiment: Displacement of [3H]CP55, 940 from mouse brain membrane CB1 receptor
Summary of the method: (§2)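 Mouse brain membrane fraction (18000×g pellet) in 50 mM Tris-HCl, 2 mM Tris-EDTA, 3 mM MgCl2, pH 7.4. Rapid filtration binding with the agonist [³H]CP55,940; nonspecific binding defined with 1 μM unlabelled agonist; compound added directly to the incubation.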

[17] = molecular target: Cannabinoid receptor 2 (Mus musculus) (UniProt P47936); experiment: Displacement of [3H]CP55, 940 from mouse brain membrane CB2 receptor; summary of the method: as §2
[18] = molecular target: T2, Monoglyceride lipase (Mus musculus) (UniProt O35678); experiment: Inhibition of MAGL in mouse brain assessed as release of [3H]glycerol using [3H]-2-OG as substrate incubated for 30 mins by scintillation counting method; type: tissue-based
T2 sequence (whole entry): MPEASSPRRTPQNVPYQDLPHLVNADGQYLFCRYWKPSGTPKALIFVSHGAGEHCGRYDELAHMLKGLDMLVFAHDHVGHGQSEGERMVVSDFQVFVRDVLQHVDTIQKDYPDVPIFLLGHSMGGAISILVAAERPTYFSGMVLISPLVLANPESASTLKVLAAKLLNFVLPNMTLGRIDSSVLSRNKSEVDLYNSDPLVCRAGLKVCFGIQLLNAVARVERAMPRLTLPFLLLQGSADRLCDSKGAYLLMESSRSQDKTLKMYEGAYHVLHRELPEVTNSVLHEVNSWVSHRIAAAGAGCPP
Summary of the method: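 Mouse brain homogenised in 50 mM sodium phosphate pH 8.0 with 0.32 M sucrose, spun sequentially up to 100,000×g. Final supernatant incubated with 10 μM [³H]2-OG at 37 °C for 30 min; stopped with chloroform/methanol and aqueous [³H]glycerol scintillation-counted.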

[19] = Mutagenicity in Salmonella typhimurium TA100 assessed as number of revertants at 5 to 230 uM incubated for 2 days by AMES test; type: toxicity; conditions: salmonella enterica subsp. enterica serovar typhimurium, 48 h
[20] = Mutagenicity in Salmonella typhimurium TA100 assessed as number of revertants in presence of liver S9 fraction at 5 to 230 uM incubated for 2 days by AMES test; type: toxicity, subcellular; conditions: salmonella enterica subsp. enterica serovar typhimurium, s9, 48 h
[21] = Mutagenicity in Salmonella typhimurium TA98 assessed as number of revertants at 5 to 230 uM incubated for 2 days by AMES test; type: toxicity; conditions: salmonella enterica subsp. enterica serovar typhimurium, 48 h
[22] = Mutagenicity in Salmonella typhimurium TA98 assessed as number of revertants in presence of liver S9 fraction at 5 to 230 uM incubated for 2 days by AMES test; type: toxicity, subcellular; conditions: salmonella enterica subsp. enterica serovar typhimurium, s9, 48 h

Voltage-gated inwardly rectifying potassium channel KCNH2, sequence (Q12809 whole entry): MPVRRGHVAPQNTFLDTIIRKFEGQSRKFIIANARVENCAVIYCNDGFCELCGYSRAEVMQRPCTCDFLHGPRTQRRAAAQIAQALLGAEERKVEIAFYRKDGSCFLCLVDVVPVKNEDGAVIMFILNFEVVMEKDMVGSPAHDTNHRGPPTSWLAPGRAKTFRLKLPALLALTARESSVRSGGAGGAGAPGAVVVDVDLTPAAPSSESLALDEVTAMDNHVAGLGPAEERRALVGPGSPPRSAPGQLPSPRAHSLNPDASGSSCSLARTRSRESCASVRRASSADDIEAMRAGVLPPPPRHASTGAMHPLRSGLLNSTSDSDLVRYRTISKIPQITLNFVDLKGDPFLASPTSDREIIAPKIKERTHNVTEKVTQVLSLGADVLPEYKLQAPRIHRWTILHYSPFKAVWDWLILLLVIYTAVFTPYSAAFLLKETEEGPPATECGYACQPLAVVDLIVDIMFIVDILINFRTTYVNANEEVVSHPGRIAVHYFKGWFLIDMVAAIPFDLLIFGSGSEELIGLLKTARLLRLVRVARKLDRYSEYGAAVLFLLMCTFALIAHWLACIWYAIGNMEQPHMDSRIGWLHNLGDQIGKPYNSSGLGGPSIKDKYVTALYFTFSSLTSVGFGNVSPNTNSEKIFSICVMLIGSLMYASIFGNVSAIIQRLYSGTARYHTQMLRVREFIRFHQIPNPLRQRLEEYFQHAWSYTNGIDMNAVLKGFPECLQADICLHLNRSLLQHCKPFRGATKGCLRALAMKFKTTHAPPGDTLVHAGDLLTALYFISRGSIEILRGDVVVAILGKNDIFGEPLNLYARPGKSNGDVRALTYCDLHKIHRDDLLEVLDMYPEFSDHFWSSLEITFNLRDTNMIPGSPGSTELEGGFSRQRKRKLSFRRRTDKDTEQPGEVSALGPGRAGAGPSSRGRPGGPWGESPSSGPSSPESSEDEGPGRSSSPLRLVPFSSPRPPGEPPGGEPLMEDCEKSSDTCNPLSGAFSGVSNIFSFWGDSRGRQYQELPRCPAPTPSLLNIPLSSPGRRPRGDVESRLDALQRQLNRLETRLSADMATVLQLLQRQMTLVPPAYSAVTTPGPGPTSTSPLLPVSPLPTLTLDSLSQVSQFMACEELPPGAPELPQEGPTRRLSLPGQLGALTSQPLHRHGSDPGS
D(3) dopamine receptor, sequence (P35462 whole entry): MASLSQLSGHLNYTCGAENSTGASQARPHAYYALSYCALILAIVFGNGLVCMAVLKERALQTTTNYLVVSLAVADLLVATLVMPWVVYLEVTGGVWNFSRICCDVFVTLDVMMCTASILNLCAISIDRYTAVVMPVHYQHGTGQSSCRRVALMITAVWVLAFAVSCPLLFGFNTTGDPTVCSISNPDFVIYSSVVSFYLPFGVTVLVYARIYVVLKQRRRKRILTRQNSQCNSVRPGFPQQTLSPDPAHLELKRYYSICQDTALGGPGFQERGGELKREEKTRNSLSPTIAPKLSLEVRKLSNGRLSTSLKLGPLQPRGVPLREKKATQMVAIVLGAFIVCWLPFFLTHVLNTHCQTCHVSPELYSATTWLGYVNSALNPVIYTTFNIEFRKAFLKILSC
D(2) dopamine receptor, sequence (P14416 whole entry): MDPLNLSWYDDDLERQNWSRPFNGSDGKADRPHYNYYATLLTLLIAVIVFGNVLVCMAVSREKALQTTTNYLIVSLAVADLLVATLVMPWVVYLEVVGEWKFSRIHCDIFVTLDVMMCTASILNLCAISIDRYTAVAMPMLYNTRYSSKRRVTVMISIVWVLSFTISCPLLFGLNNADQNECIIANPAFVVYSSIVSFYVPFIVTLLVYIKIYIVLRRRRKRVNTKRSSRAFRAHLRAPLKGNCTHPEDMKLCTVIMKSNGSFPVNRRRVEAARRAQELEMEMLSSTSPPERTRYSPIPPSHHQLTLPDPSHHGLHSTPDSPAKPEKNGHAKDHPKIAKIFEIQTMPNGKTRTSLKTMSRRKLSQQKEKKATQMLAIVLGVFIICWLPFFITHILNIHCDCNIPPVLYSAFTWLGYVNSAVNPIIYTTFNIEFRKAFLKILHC
Cannabinoid receptor 1 (Mus musculus), sequence (P47746 whole entry): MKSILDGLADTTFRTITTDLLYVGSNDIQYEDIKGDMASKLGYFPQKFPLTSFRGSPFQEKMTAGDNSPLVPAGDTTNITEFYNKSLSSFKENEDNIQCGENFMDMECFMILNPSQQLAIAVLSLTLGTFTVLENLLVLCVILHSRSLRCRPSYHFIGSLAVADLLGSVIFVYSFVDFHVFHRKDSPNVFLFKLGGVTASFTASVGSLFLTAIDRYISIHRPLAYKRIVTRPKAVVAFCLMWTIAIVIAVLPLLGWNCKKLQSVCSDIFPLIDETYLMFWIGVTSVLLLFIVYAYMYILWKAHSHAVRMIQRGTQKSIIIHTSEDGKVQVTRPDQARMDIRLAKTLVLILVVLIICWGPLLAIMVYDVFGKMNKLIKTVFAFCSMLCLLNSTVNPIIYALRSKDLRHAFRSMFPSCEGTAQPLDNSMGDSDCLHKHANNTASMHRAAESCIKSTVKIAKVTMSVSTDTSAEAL
Cannabinoid receptor 2 (Mus musculus), sequence (P47936 whole entry): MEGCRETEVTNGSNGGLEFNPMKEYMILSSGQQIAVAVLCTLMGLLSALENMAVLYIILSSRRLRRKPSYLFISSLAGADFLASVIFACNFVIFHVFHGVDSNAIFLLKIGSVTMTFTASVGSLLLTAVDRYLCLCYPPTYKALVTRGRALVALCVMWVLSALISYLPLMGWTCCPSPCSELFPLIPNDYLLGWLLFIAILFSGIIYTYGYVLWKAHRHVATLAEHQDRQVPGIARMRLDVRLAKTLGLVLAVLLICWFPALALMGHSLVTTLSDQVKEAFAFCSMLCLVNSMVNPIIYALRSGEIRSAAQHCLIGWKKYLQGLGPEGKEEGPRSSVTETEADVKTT

NC(=O)c1ccn(-c2cccc(OC(=O)NCCCCCCc3ccccc3)c2)c1
solubility [1]: 465 µM (≈ 189 µg/mL) | remaining at 24 h [2]: 92.1% | IC50 (NIH3T3): 75000 nM | IC50 (U373 MG): 50000 nM | K [3]: 0.01379 ×10⁻¹ /min | microsomal CLint at 5 µM [4]: 23.4 µL/min/mg | half-life at 5 µM [5]: 50.3 min | K [6]: 0.02496 ×10⁻¹ /min | microsomal CLint at 5 µM [7]: 41.6 µL/min/mg | half-life at 5 µM [8]: 27.8 min | Activity (IMR-32 [9]): Non-Toxic | Activity (IMR-32 [10]): Active | Activity (IMR-32 [11]): Active | Retention_time [12]: 13.72 min

NC(=O)c1ccn(-c2cccc(OC(=O)NCCN3CCN(c4ccccc4)CC3)c2)c1
IC50 [13]: 58 nM | Ki [14]: 16 nM | Ki (D(2) dopamine receptor): 186 nM | Ki (D(3) dopamine receptor): 105 nM | IC50 [15]: 5300 nM | inhibition [16]: inactive | inhibition [17]: inactive | inhibition [18]: inactive | IC50 (NIH3T3): 5000 nM | Activity [19]: Non-Toxic | Activity [20]: Non-Toxic | Activity [21]: Non-Toxic | Activity [22]: Non-Toxic

NC(=O)c1ccn(-c2cccc(OC(=O)NCCCN3CCN(c4ccccc4)CC3)c2)c1
IC50 [13]: 94 nM | Ki [14]: 25 nM | Ki (D(2) dopamine receptor): 66 nM | Ki (D(3) dopamine receptor): 34 nM | IC50 [15]: 3500 nM

NC(=O)c1cn(-c2cccc(OC(=O)NCCN3CCN(c4ccccc4)CC3)c2)nn1
IC50 [13]: 757 nM | Ki [14]: 194 nM

Cc1cc(C(N)=O)c(-c2cccc(OC(=O)NCCN3CCN(c4ccccc4)CC3)c2)[nH]1
IC50 [13]: 195 nM | Ki [14]: 50 nM
